Test results: ChEMBL document CHEMBL1146632, “Styrylheterocycles: a novel class of inhibitors on lipopolysaccharide-Induced nitric oxide production” (Bioorg Med Chem Lett, 2003)

Test system: RAW264.7
Test: Inhibitory activity of the compound against nitric oxide production in lipopolysaccharide-activated mouse macrophage RAW264.7 cells

Row | IC50 [µM] | Compound
1 | 7.8 | COc1cc(/C=C/c2ccsc2)cc(OC)c1OC

Test system: RAW264.7
Test: Inhibitory activity against nitric oxide production in lipopolysaccharide-activated mouse macrophage RAW264.7 cells
Assay type: functional, cell-based
Outline: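 RAW264.7 cells in phenol-red-free DMEM with 10% FBS were plated at 8×10⁵ cells/mL and grown 24 h. The medium was then renewed, and cells were exposed to LPS with or without test sample for 20 h. Nitrite in the medium, taken as the NO indicator, was measured in triplicate with Griess reagent (0.1% naphthylethylenediamine, 1% sulfanilamide, 5% H₃PO₄). Inhibition was calculated as % of the vehicle-treated control, and IC₅₀ was taken from dose-response curves.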

Row | Compound | IC50 [µM]
2 | COc1ccc(/C=C/c2cccs2)cc1 | > 50
3 | COc1cc(/C=C\c2cccs2)cc(OC)c1 | > 50
4 | COc1ccc(/C=C\c2cccs2)cc1 | > 50
5 | COc1cc(/C=C/c2cccs2)cc(OC)c1 | > 50
6 | Oc1ccc(/C=C/c2cc(O)cc(O)c2)cc1 [RESVERATROL] | 15.9

Next, values leading:

Row | IC50 [µM] | Compound
7 | 5.6 | COc1cc(/C=C\c2ccsc2)cc(OC)c1OC
8 | 5.9 | COc1cc(/C=C/c2ccco2)cc(OC)c1OC
9 | 5.3 | COc1cc(/C=C/c2cccs2)cc(OC)c1OC
10 | 6.6 | COc1cc(/C=C\c2ccoc2)cc(OC)c1OC
11 | 9.5 | COc1cc(/C=C/c2ccoc2)cc(OC)c1OC
